According to ChEMBL document CHEMBL1124971, “Cyclization-activated prodrugs. Basic carbamates of 4-hydroxyanisole” (J Med Chem, 1990):

Experiments:
[1] = Half-life at 37 degree Celsius in aqueous solution at pH 7.4; format: ADME
In short: (§1)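 Carbamate hydrochloride salt (about 0.5 mg) taken up in buffer pre-warmed to 37 °C, final about 1 mM, and held at 37 °C. Samples were injected straight onto C-18 reverse-phase HPLC at intervals, or quenched in 1 N HCl first. Carbamate and 4-methoxyphenol were read at 220 nm. Half-life is the time to 50% conversion, fitted by first-order kinetics. Each value is the mean of at least two separate runs.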

[2] = pKa of the compound; format: physicochemical
[3] = Half-life at 37 degree Centigrade, towards Murine plasma esterases at pH 7.4; format: ADME; conditions: mouse
In short: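 Carbamate HCl salt dissolved in dilute H3PO4, then added to fresh murine plasma with pH 7.4 phosphate buffer (plasma:buffer 1.6:0.40) at 37 °C, final 5×10^-4 M. pH held at 7.4 by pH-stat. Aliquots taken at intervals were quenched in 7% HClO4 and centrifuged, and the supernatant was analysed.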

[4] = Half-life at 37 degree Celsius in aqueous solution at pH 5.2; format: ADME; in short: as §1
[5] = Half-life at 37 degree Centigrade, in aqueous solution at pH 7.4; format: ADME; in short: as §1
[6] = Half-life at 37 degree Celsius in aqueous solution at pH 4.2; format: ADME; in short: as §1
[7] = Half-life at 37 degree Celsius in aqueous solution at pH 6.8; format: ADME; in short: as §1

| SMILES | half-life [1] [h] | pKa [2] | further results |
| --- | --- | --- | --- |
| CCNCCN(CC)C(=O)Oc1ccc(OC)cc1.Cl | 1.97 | – | – |
| COc1ccc(OC(=O)NCCCN)cc1.Cl | 15.2 | 9.6 | – |
| CNCCN(C)C(=O)Oc1ccc(OC)cc1.Cl | – | – | half-life [3]: 0.933 h; half-life [4]: 57.8 h; half-life [5]: 0.605 h; half-life [6]: > 360 h; half-life [7]: 2.33 h |
| COc1ccc(OC(=O)N(C)CCN(C)C)cc1.Cl | 0.66 | – | – |
| CNCCCN(C)C(=O)Oc1ccc(OC)cc1.Cl | 15.7 | – | – |
| CNCCNC(=O)Oc1ccc(OC)cc1.Cl | 5.58 | – | – |
| COc1ccc(OC(=O)NCCN)cc1.Cl | 12.1 | 8.65 | – |
| CNCCOC(=O)Oc1ccc(OC)cc1.Cl | < 0.005 | – | – |
| COc1ccc(OC(=O)N(C)CCN)cc1.Cl | 5.07 | 8.9 | – |
